Columns and labels:
Type in all cases: functional
[1] = tested on: K562; assay: Anticancer activity against human K562 cells after 48 hrs; details: K562, 48 h
In short: (§1)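 NCI Drug Evaluation Branch 60-cell-line screen across leukemia, melanoma, lung, colon, CNS, ovarian, renal, prostate and breast panels. The incubation period is 48 h. Parameters are derived from dose–response data: GI50 is the concentration giving 50% decrease in net growth, TGI is total growth inhibition, and LC50 is net 50% loss of initial cells. Values beyond the tested range are reported as greater or less than the maximum or minimum concentration.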

[2] = tested on: SR; assay: Anticancer activity against human SR cells after 48 hrs
In short: (§2)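 NCI 60-line panel protocol with a 48 h incubation. Per line: GI50 = concentration giving 50% decrease in net cell growth; TGI = total growth inhibition; LC50 = net 50% loss of initial cells. When the level was not reached or was exceeded, the value is given as greater or less than the highest or lowest concentration tested.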

[3] = tested on: EKVX; assay: Anticancer activity against human EKVX cells after 48 hrs; in short: as §1
[4] = tested on: HOP-62; assay: Anticancer activity against human HOP62 cells after 48 hrs; details: HOP-62, 48 h; in short: as §1
[5] = tested on: NCI-H23; assay: Anticancer activity against human NCI-H23 cells after 48 hrs; details: NCI-H23, 48 h; in short: as §2
[6] = tested on: NCI-H460; assay: Anticancer activity against human NCI-H460 cells after 48 hrs; details: NCI-H460, 48 h; in short: as §2
[7] = tested on: NCI-H522; assay: Anticancer activity against human NCI-H522 cells after 48 hrs; details: NCI-H522, 48 h; in short: as §2
[8] = tested on: COLO 205; assay: Anticancer activity against human COLO205 cells after 48 hrs; details: COLO 205, 48 h; in short: as §1
[9] = tested on: HCT-15; assay: Anticancer activity against human HCT15 cells after 48 hrs; details: HCT-15, 48 h; in short: as §1
[10] = tested on: SW-620; assay: Anticancer activity against human SW620 cells after 48 hrs; details: SW-620, 48 h; in short: as §2
[11] = tested on: SF-268; assay: Anticancer activity against human SF268 cells after 48 hrs; details: SF-268, 48 h; in short: as §2
[12] = tested on: SNB-19; assay: Anticancer activity against human SNB19 cells after 48 hrs; details: SNB-19, 48 h; in short: as §2
[13] = tested on: SNB-75; assay: Anticancer activity against human SNB75 cells after 48 hrs; details: SNB-75, 48 h; in short: as §2
[14] = tested on: U-251; assay: Anticancer activity against human U251 cells after 48 hrs; details: U-251, 48 h
In short: (§3)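 NCI ~60 human tumour cell line panel with a 48 h incubation. GI50 is the concentration giving a 50% fall in net growth, TGI gives total growth inhibition, and LC50 gives a net 50% loss of initial cells. An effect not reached or exceeded is reported as greater or less than the highest or lowest concentration tested.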

[15] = tested on: LOX IMVI; assay: Anticancer activity against human LOXIMVI cells after 48 hrs; in short: as §1
[16] = tested on: M14; assay: Anticancer activity against human M14 cells after 48 hrs; details: M14, 48 h; in short: as §1
[17] = tested on: SK-MEL-5; assay: Anticancer activity against human SK-MEL-5 cells after 48 hrs; details: SK-MEL-5, 48 h; in short: as §2
[18] = tested on: UACC-257; assay: Anticancer activity against human UACC257 cells after 48 hrs; details: UACC-257, 48 h; in short: as §3
[19] = tested on: UACC-62; assay: Anticancer activity against human UACC62 cells after 48 hrs; details: UACC-62, 48 h; in short: as §3
[20] = tested on: IGROV-1; assay: Anticancer activity against human IGROV1 cells after 48 hrs; details: IGROV-1, 48 h; in short: as §1
[21] = tested on: OVCAR-4; assay: Anticancer activity against human OVCAR4 cells after 48 hrs; details: OVCAR-4, 48 h; in short: as §2
[22] = tested on: NCI/ADR-RES; assay: Anticancer activity against human NCI/ADR-RES cells after 48 hrs; in short: as §2
[23] = tested on: SK-OV-3; assay: Anticancer activity against human SKOV3 cells after 48 hrs; details: SK-OV-3, 48 h; in short: as §2
[24] = tested on: 786-0; assay: Anticancer activity against human 786-0 cells after 48 hrs; details: 786-0, 48 h; in short: as §1
[25] = tested on: A498; assay: Anticancer activity against human A498 cells after 48 hrs; details: A498, 48 h; in short: as §1
[26] = tested on: ACHN; assay: Anticancer activity against human ACHN cells after 48 hrs; in short: as §1
[27] = tested on: SN12C; assay: Anticancer activity against human SN12C cells after 48 hrs; in short: as §2
[28] = tested on: TK-10; assay: Anticancer activity against human TK10 cells after 48 hrs; details: TK-10, 48 h; in short: as §3
[29] = tested on: MDA-MB-231; assay: Anticancer activity against human MDA-MB-231 cells after 48 hrs; details: MDA-MB-231, 48 h; in short: as §1
[30] = Anticancer activity against human Hs 578T cells after 48 hrs; in short: as §1
[31] = tested on: BT-549; assay: Anticancer activity against human BT549 cells after 48 hrs; details: BT-549, 48 h; in short: as §1
[32] = tested on: MDA-MB-468; assay: Anticancer activity against human MDA-MB-468 cells after 48 hrs; details: MDA-MB-468, 48 h; in short: as §1
[33] = read-out: LC50 (the source's name)

Cc1cc(O)c(C2=NN(c3ccc(S(N)(=O)=O)cc3)C(/C=C/c3ccccc3)C2)cc1Cl (stereo not given)
GI50 [1]: 11.6 µM | LC50 (concentration killing 50% of initial cells) [1]: > 100 µM | TGI [1]: 87.5 µM | GI50 [2]: 12.7 µM | LC50 (concentration killing 50% of initial cells) [2]: 89.7 µM | TGI [2]: 33.8 µM | GI50 [3]: 14.2 µM | TGI [3]: 35.3 µM | CC50 [3, 33]: 87.4 µM | GI50 [4]: 3.94 µM | LC50 (concentration for 50% net loss of initial cells) [4]: 37.5 µM | TGI [4]: 14.1 µM | GI50 [5]: 1680 nM | LC50 (concentration killing 50% of initial cells) [5]: 35.4 µM | TGI [5]: 12.5 µM | GI50 [6]: 4.03 µM | LC50 (50% lethal concentration) [6]: 41.3 µM | TGI [6]: 17 µM | GI50 [7]: 4.62 µM | LC50 (concentration killing 50% of initial cells) [7]: 61.8 µM | TGI [7]: 19.4 µM | GI50 [8]: 10.4 µM | LC50 (concentration giving net 50% loss of initial cells) [8]: 47 µM | TGI [8]: 22.1 µM | GI50 [9]: 18.9 µM | CC50 [9, 33]: > 100 µM | GI50 [10]: 11.7 µM | TGI [10]: 31.3 µM | CC50 [10, 33]: 84 µM | GI50 [11]: 5.63 µM | LC50 (concentration killing 50% of initial cells) [11]: 46.7 µM | TGI [11]: 19.5 µM | GI50 [12]: 7.84 µM | TGI [12]: 19.9 µM | CC50 [12, 33]: 44.7 µM | GI50 [13]: 3.39 µM | TGI [13]: 16.1 µM | CC50 [13, 33]: 44.4 µM | GI50 [14]: 3.79 µM | TGI [14]: 15.6 µM | CC50 [14, 33]: 39.5 µM | GI50 [15]: 3.94 µM | TGI [15]: 16.2 µM | CC50 [15, 33]: 40.3 µM | GI50 [16]: 6.16 µM | TGI [16]: 19.3 µM | CC50 [16, 33]: 44.2 µM | GI50 [17]: 4.23 µM | LC50 [17]: 40.5 µM | TGI [17]: 16.4 µM | GI50 [18]: 14.5 µM | LC50 [18]: > 100 µM | TGI [18]: 45.7 µM | GI50 [19]: 2890 nM | LC50 [19]: 34 µM | TGI [19]: 11.4 µM | GI50 [20]: 4.32 µM | LC50 (net 50% loss of initial cells) [20]: 68.7 µM | TGI [20]: 19.8 µM | GI50 [21]: 3.74 µM | LC50 [21]: 48.6 µM | TGI [21]: 18.9 µM | GI50 [22]: 9.26 µM | TGI [22]: 22.7 µM | CC50 [22, 33]: 53 µM | GI50 [23]: 5.52 µM | TGI [23]: 17.9 µM | CC50 [23, 33]: 42.7 µM | GI50 [24]: 4.09 µM | TGI [24]: 12.5 µM | CC50 [24, 33]: 35.3 µM | GI50 [25]: 14.9 µM | TGI [25]: 42.4 µM | CC50 [25, 33]: > 100 µM | GI50 [26]: 5.27 µM | TGI [26]: 21.9 µM | CC50 [26, 33]: 67.2 µM | GI50 [27]: 11.1 µM | LC50 [27]: 59.4 µM | TGI [27]: 25.6 µM | GI50 [28]: 14.8 µM | LC50 [28]: 60.7 µM | TGI [28]: 29.9 µM | GI50 [29]: 4.56 µM | TGI [29]: 16.3 µM | CC50 [29, 33]: 40.8 µM | GI50 [30]: 12.3 µM | TGI [30]: 49.7 µM | CC50 [30, 33]: > 100 µM | GI50 [31]: 6.12 µM | TGI [31]: 21.3 µM | CC50 [31, 33]: 54.5 µM | GI50 [32]: 3.94 µM | TGI [32]: 13.8 µM | CC50 [32, 33]: 37.2 µM
